A selection: hits, their analogues and other compounds. The true share with any hit is near 5.9%.
Pf Dd2 inh = P. falciparum Dd2 growth inhibitors, primary screen, SYBR Green fluorescence, single dose replicates; activity change, % at 10 µM; AID 1159554, 2015; 72 h; active compounds read low; 94,000 tested, 2.3% active; in the data active = activity change below about -80%
IDH1 R132H inh = inhibitors of IDH1 R132H reductase, primary screen, biochemical, plate reader, single point; Isocitrate dehydrogenase [NADP] cytoplasmic (Homo sapiens), O75874; diaphorase/resazurin fluorescence, 60 min; inhibition, % at 10 µM; 70,000 tested, 0.18% active; in the data active = inhibition above about 34%;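 also: 0% = DMSO and 100% = no enzyme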
Tcruzi prolif = T. cruzi intracellular proliferation inhibitors, primary screen, cell-based, beta-gal Tulahuen parasites, NIH3T3 host, luminescence; inhibition, % at 8.34 µM; T. cruzi beta-gal in NIH3T3, GalScreen luminescence, 90 h; 77,000 tested, 5.9% active;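 active = mean inhibition above about 93%, with at least 55% of replicates each passing it, limit read from the data, passing the limit was not always enough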
KDM4C inh = inhibitors of GASC-1 (KDM4C) histone demethylase, primary screen, biochemical, single concentration HTS | Lysine-specific demethylase 4C (Homo sapiens), Q9H3R0 | 96,000 tested, 0.15% active | inhibition, % at 12.5 µM | GST-KDM4C 2-372, H3K9me3 peptide, LANCE TR-FRET | AID 720574, 2013;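 active = mean replicate inhibition above about 25%, with at least 55% of replicates also reaching it, limit read from the data, passing the limit was not always enough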
Target sequence (Q9H3R0 2-372 limits assumed): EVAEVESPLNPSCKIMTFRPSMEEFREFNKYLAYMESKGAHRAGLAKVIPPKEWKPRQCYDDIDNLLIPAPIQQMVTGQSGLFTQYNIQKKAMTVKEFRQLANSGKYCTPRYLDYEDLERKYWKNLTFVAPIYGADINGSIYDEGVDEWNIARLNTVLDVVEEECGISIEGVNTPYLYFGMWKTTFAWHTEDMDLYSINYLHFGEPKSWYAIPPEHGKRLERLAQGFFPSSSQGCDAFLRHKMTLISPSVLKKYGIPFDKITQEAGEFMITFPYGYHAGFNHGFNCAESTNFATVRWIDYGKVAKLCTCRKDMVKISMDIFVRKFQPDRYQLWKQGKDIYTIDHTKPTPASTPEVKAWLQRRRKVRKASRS
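System – N-terminal GST-fused human GASC-1 (KDM4C) fragment, residues 2-372 · Input – enzyme final amount 10 nM · Technique – LANCE TR-FRET, Eu antibody, ULight-streptavidin, EDTA, ex 340 nm, em 618/671 nm · Medium – HEPES buffer, pH 7.5, plus ascorbate · Incubation – enzyme reaction 30 min, then detection 60 min, both room temperature · Reagent – H3K9me3 peptide with Fe(II)/2OG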
The depositor's hits bear a star.

For C[C@@H]1CN([C@@H](C)CO)C(=O)c2c(c3ccccc3n2C)-c2ccccc2CO[C@H]1CN(C)C(=O)Nc1ccc(F)cc1 the results were Pf Dd2 inh -63.8, Tcruzi prolif 19.7 and KDM4C inh -0.6.
COc1ccc(S(=O)(=O)N(C)C[C@H]2OCCCC[C@H](C)Oc3ccc(N(C)C)cc3C(=O)N([C@H](C)CO)C[C@H]2C)cc1 was read as Pf Dd2 inh 9.5, Tcruzi prolif 12.4 and KDM4C inh -0.5.
Screening COc1ccc(C#Cc2ccc3c(c2)[C@H]2[C@H](CCN2Cc2nccs2)[C@H](CO)N3)cc1 returned Pf Dd2 inh -84.7*.
`CCCNC(=O)[C@H]1[C@H](CO)[C@H]2Cn3c(ccc(-c4ccccc4)c3=O)[C@@H]1N2Cc1ccccc1F` gave Pf Dd2 inh -3.7, Tcruzi prolif 58.9 and KDM4C inh -0.2.
Screening COc1ccc(S(=O)(=O)Nc2ccc3c(c2)C(=O)N([C@H](C)CO)C[C@@H](C)[C@H](CN(C)Cc2ccc(Cl)c(Cl)c2)OCCCC[C@H](C)O3)cc1 returned Pf Dd2 inh -84.3*, Tcruzi prolif 11.8 and KDM4C inh 0.2.
For Cc1ccc(S(=O)(=O)N(C)C[C@H]2OCCCC[C@H](C)Oc3ccc(NC(=O)NC4CCCCC4)cc3C(=O)N([C@@H](C)CO)C[C@H]2C)cc1 the results were Pf Dd2 inh -86.1*, Tcruzi prolif 24.9 and KDM4C inh -0.5.
For COCC(=O)N1CCC2(CC1)CN(Cc1ccccc1F)[C@H](CO)c1[nH]c3cc(OC)ccc3c12 the results were Pf Dd2 inh -88.6* and KDM4C inh 0.1.
Cc1noc(C)c1S(=O)(=O)Nc1ccc2c(c1)C(=O)N([C@@H](C)CO)C[C@@H](C)[C@H](CN(C)S(=O)(=O)c1ccc(F)cc1)O2 was read as Pf Dd2 inh -84.8*, Tcruzi prolif 9.1 and KDM4C inh -0.7.
For COc1cccc(NC(=O)N(C)C[C@H]2Oc3cc(C#Cc4ccccc4)ccc3S(=O)(=O)N([C@@H](C)CO)C[C@@H]2C)c1 the results were Pf Dd2 inh -82.3*, Tcruzi prolif 120.7* and KDM4C inh -1.2.
`CN(C)c1ccc2c(c1)[C@H]1C[C@H](CC(=O)NCCN3CCCCC3)O[C@@H](CO)[C@H]1O2` gave Pf Dd2 inh 11.1, IDH1 R132H inh -3.1, Tcruzi prolif 8.3 and KDM4C inh 16.2.
COc1ccc2c3c(n(C)c2c1)[C@H](CO)N(C(=O)C1CCC1)CC31CCN(Cc2cccc(F)c2)CC1 was read as Pf Dd2 inh -84.4* and KDM4C inh -2.9.
Screening Cc1noc(C)c1NC(=O)N[C@H]1CC[C@@H](CCNC(=O)C2CCCC2)O[C@@H]1CO returned Pf Dd2 inh 1.6, IDH1 R132H inh 0.3 and KDM4C inh 0.7.
`CO[C@@H]1CN(C)C(=O)c2ccc(NC(=O)C3CCC3)cc2OC[C@@H](C)N(CC2CCCCC2)C[C@H]1C` gave Pf Dd2 inh -82.6* and KDM4C inh 2.3.
C[C@H]1CN([C@@H](C)CO)C(=O)c2cccc(NC(=O)c3nc4ccccc4s3)c2O[C@@H]1CN(C)S(=O)(=O)c1ccccc1 was read as Pf Dd2 inh -81.3*, Tcruzi prolif 49.7 and KDM4C inh -0.3.
C[C@H]1CN([C@@H](C)CO)C(=O)Cc2cc(NS(=O)(=O)c3ccc(F)cc3)ccc2O[C@H]1CN(C)S(C)(=O)=O was read as Pf Dd2 inh 5.4, IDH1 R132H inh 0.5, Tcruzi prolif 31.7 and KDM4C inh 0.6.
Cc1ccc(S(=O)(=O)N(C)C[C@@H]2OCc3ccccc3-c3c(n(C)c4ccccc34)C(=O)N([C@@H](C)CO)C[C@H]2C)cc1 was read as Pf Dd2 inh -80.9*, Tcruzi prolif 74.5 and KDM4C inh 2.6.
For COc1cccc(S(=O)(=O)N2C[C@@H](O)COC[C@@H]3O[C@@H](CC(=O)N4CCOCC4)CC[C@H]32)c1 the results were Pf Dd2 inh 4.5, Tcruzi prolif 8.0 and KDM4C inh 1.5.
Screening C[C@@H]1CN([C@H](C)CO)C(=O)c2cc(NC(=O)Nc3ccc4c(c3)OCO4)ccc2O[C@@H](C)CCCCO[C@H]1CN(C)Cc1ccc(Cl)c(Cl)c1 returned Pf Dd2 inh -89.1*, Tcruzi prolif 95.8 and KDM4C inh -4.0.
For CCC(=O)N1CC2(CCN(C(=O)Nc3ccccc3F)CC2)c2c([nH]c3cc(OC)ccc23)[C@@H]1CO the results were Pf Dd2 inh -85.3* and KDM4C inh -0.1.
`COc1ccc(CN(C)C[C@@H]2OCCCC[C@@H](C)Oc3ccc(NC(=O)NC(C)C)cc3C(=O)N([C@H](C)CO)C[C@H]2C)cc1` gave Pf Dd2 inh -1.6, IDH1 R132H inh 67.7*, Tcruzi prolif 37.0 and KDM4C inh inconclusive.
Screening Cc1noc(C)c1NC(=O)N(C)C[C@H]1Oc2c(NC(=O)Nc3ccc(C(F)(F)F)cc3)cccc2C(=O)N([C@@H](C)CO)C[C@H]1C returned Pf Dd2 inh -85.6*, IDH1 R132H inh -0.9, Tcruzi prolif 89.8 and KDM4C inh 0.7.
Fc1ccc(-c2ccc(C3[C@@H]4CN(Cc5cccc(F)c5)C[C@H]3N4)cc2)cc1 (some centres not stated) was read as Pf Dd2 inh -20.7 and KDM4C inh 1.7.
For C[C@H]1CN([C@@H](C)CO)C(=O)c2ccccc2-c2ccccc2CO[C@@H]1CN(C)C(=O)Nc1ccc(-c2ccccc2)cc1 the results were Pf Dd2 inh -86.4* and KDM4C inh -1.9.
O=C(C[C@H]1C=C[C@@H](NC(=O)Nc2ccc(C(F)(F)F)cc2)[C@H](CO)O1)NCCN1CCCC1 was read as Pf Dd2 inh -26.0, IDH1 R132H inh 0.3, Tcruzi prolif -98.4 and KDM4C inh 0.3.
C[C@H]1CN([C@@H](C)CO)C(=O)c2cccc(NC(=O)Nc3ccc4c(c3)OCO4)c2O[C@H]1CN(C)Cc1ccc(C(=O)Nc2ccccc2N)cc1 was read as Pf Dd2 inh -78.0, Tcruzi prolif 110.0 and KDM4C inh 5.3.
`Cc1noc(C)c1S(=O)(=O)N(C)C[C@@H]1OCc2ccccc2-c2c(n(C)c3ccccc23)C(=O)N([C@H](C)CO)C[C@@H]1C` gave Pf Dd2 inh -83.8*, IDH1 R132H inh -0.5, Tcruzi prolif 84.8 and KDM4C inh 0.8.
For Cc1ccccc1S(=O)(=O)N1CC[C@@H]2[C@@H](CO)Nc3ccc(-c4cccc(C#N)c4)cc3[C@@H]21 the results were Pf Dd2 inh -61.9, Tcruzi prolif 33.4 and KDM4C inh -2.5.
O=C(C1CCCCC1)N1CC(=O)N2[C@H](CO)[C@@H](c3ccc(C#CCc4ccccc4)cc3)[C@@H]2C1 was read as Pf Dd2 inh -83.4* and KDM4C inh -0.6.
Screening O=C(Nc1ccc(F)cc1)Nc1ccc2c(c1)[C@@H]1C[C@H](CC(=O)N3CCCCC3)O[C@H](CO)[C@@H]1O2 returned Pf Dd2 inh -30.9, IDH1 R132H inh 0.0, Tcruzi prolif 16.0 and KDM4C inh 0.4.

Screening data (PubChem)
